Source: ChEMBL document CHEMBL1158358, “Synthesis, antimicrobial and cytotoxic activities of some 5-arylidene-4-thioxo-thiazolidine-2-ones” (Eur J Med Chem, 2009)
In brackets after ≈: the same amount, converted by molar mass.

Tests used:
Type in all cases: functional
Enterococcus faecalis [1] = assay: Antimicrobial activity against Enterococcus faecalis UFPEDA 138 at 300 ug/disk after 24 hrs by disk diffusion method; settings: UFPEDA 138, 24 h, read-out: IZ
Outline: (§1)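 Preliminary screen by disk diffusion. Paper disks (6 mm) holding 300 µg of compound were placed on agar plates inoculated with a standardized microbial suspension. DMSO-only disks served as negative controls. A mean inhibition zone below 7 mm was scored as no sensitivity. Values are means, n = 3.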

Staphylococcus aureus [2] = assay: Antimicrobial activity against multidrug-resistant Staphylococcus aureus H.C. 21141 isolate after 20 hrs by twofold serial dilution technique; settings: H.C. 21141, 20 h
Outline: (§2)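 Twofold serial dilution MIC in agar plates against Gram-positive strains and multidrug-resistant clinical isolates. Inoculum applied was 10⁵ CFU/plate. Plates with culture medium plus DMSO served as negative control. MIC was read after incubation at 35 °C for 20 h.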

Staphylococcus aureus [3] = assay: Antimicrobial activity against multidrug-resistant Staphylococcus aureus H.C. 20794 isolate after 20 hrs by twofold serial dilution technique; settings: H.C. 20794, 20 h; outline: as §2
Micrococcus luteus [4] = assay: Antimicrobial activity against Micrococcus luteus UFPEDA 06 after 20 hrs by twofold serial dilution technique; settings: UFPEDA 06, 20 h
Outline: (§3)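 MIC was determined by twofold serial dilution. Bacteria were tested in plates at 10⁵ CFU/plate and read after 20 h. C. albicans was tested in tubes at 10³ CFU/tube and read after 48 h. All incubations were at 35 °C. Medium plus DMSO served as the negative control.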

Staphylococcus [5] = assay: Antimicrobial activity against coagulase-negative Staphylococcus H.A.M. 278 isolate after 20 hrs by twofold serial dilution technique; settings: H.A.M. 278, 20 h; outline: as §3
HEp-2 [6] = assay: Cytotoxicity against human Hep2 cells at 1.25 ug/mL after 72 hrs by MTT assay; settings: HEp-2, 72 h, read-out: GI
Outline: (§4)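 MTT antiproliferative assay. Cells were diluted to 10⁵ cells/mL in 96-well plates and preincubated for 24 h at 37 °C in humid 5% CO₂. Compounds or vincristine (reference) were then added. Formazan was dissolved and OD read at 540 nm, compared with medium-only control cells. Run in triplicate.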

Pseudomonas aeruginosa = assay: Antimicrobial activity against Pseudomonas aeruginosa UFPEDA 39 at 300 ug/disk after 24 hrs by disk diffusion method; settings: UFPEDA 39, 24 h, read-out: IZ; outline: as §1
Candida albicans [7] = assay: Antimicrobial activity against Candida albicans UFPEDA 1007 after 48 hrs by twofold serial dilution technique; settings: UFPEDA 1007, 48 h; outline: as §3
Staphylococcus [8] = assay: Antimicrobial activity against coagulase-negative Staphylococcus H.A.M. 338 isolate after 20 hrs by twofold serial dilution technique; settings: H.A.M. 338, 20 h; outline: as §3
NCI-H292 [9] = assay: Cytotoxicity against human NCI-H292 cells at 2.5 ug/mL after 72 hrs by MTT assay; settings: NCI-H292, 72 h, read-out: GI; outline: as §4
Bacillus subtilis [10] = assay: Antimicrobial activity against Bacillus subtilis UFPEDA 16 after 20 hrs by twofold serial dilution technique; settings: UFPEDA 16, 20 h; outline: as §3
Staphylococcus aureus [11] = assay: Antimicrobial activity against Staphylococcus aureus UFPEDA 01 at 300 ug/disk after 24 hrs by disk diffusion method; settings: UFPEDA 01, 24 h, read-out: IZ; outline: as §1
Enterococcus faecalis [12] = assay: Antimicrobial activity against multidrug-resistant Enterococcus faecalis H.C. 24708 isolate after 20 hrs by twofold serial dilution technique; settings: H.C. 24708, 20 h; outline: as §2
Staphylococcus aureus [13] = assay: Antimicrobial activity against multidrug-resistant Staphylococcus aureus H.C. 20905 isolate after 20 hrs by twofold serial dilution technique; settings: H.C. 20905, 20 h; outline: as §2
Enterococcus faecalis [14] = assay: Antimicrobial activity against multidrug-resistant Enterococcus faecalis H.C. 24962 isolate after 20 hrs by twofold serial dilution technique; settings: H.C. 24962, 20 h; outline: as §2
Escherichia coli = assay: Antimicrobial activity against Escherichia coli UFPEDA 224 at 300 ug/disk after 24 hrs by disk diffusion method; settings: UFPEDA 224, 24 h, read-out: IZ; outline: as §1
NCI-H292 [15] = assay: Cytotoxicity against human NCI-H292 cells at 1.25 ug/mL after 72 hrs by MTT assay; settings: NCI-H292, 72 h, read-out: GI; outline: as §4
Staphylococcus aureus [16] = assay: Antimicrobial activity against Staphylococcus aureus UFPEDA 01 after 20 hrs by twofold serial dilution technique; settings: UFPEDA 01, 20 h; outline: as §2
Micrococcus luteus [17] = assay: Antimicrobial activity against Micrococcus luteus UFPEDA 06 at 300 ug/disk after 24 hrs by disk diffusion method; settings: UFPEDA 06, 24 h, read-out: IZ; outline: as §1
Enterococcus faecalis [18] = assay: Antimicrobial activity against multidrug-resistant Enterococcus faecalis H.C. 21752 isolate after 20 hrs by twofold serial dilution technique; settings: H.C. 21752, 20 h; outline: as §2
Candida albicans [19] = assay: Antimicrobial activity against Candida albicans UFPEDA 1007 at 300 ug/disk after 48 hrs by disk diffusion method; settings: UFPEDA 1007, 48 h, read-out: IZ; outline: as §1
Enterococcus faecalis [20] = assay: Antimicrobial activity against multidrug-resistant Enterococcus faecalis H.C. 21944 isolate after 20 hrs by twofold serial dilution technique; settings: H.C. 21944, 20 h; outline: as §2
HEp-2 [21] = assay: Cytotoxicity against human Hep2 cells at 2.5 ug/mL after 72 hrs by MTT assay; settings: HEp-2, 72 h, read-out: GI; outline: as §4
[22] = system: Mycolicibacterium smegmatis; assay: Antimicrobial activity against Mycobacterium smegmatis UFPEDA 71 after 20 hrs by twofold serial dilution technique; settings: UFPEDA 71, 20 h; outline: as §3
NCI-H292 [23] = assay: Cytotoxicity against human NCI-H292 cells at 10 ug/mL after 72 hrs by MTT assay; settings: NCI-H292, 72 h, read-out: GI; outline: as §4
Staphylococcus aureus [24] = assay: Antimicrobial activity against multidrug-resistant Staphylococcus aureus H.C. 20489 isolate after 20 hrs by twofold serial dilution technique; settings: H.C. 20489, 20 h; outline: as §2
NCI-H292 [25] = assay: Cytotoxicity against human NCI-H292 cells at 5 ug/mL after 72 hrs by MTT assay; settings: NCI-H292, 72 h, read-out: GI; outline: as §4
HEp-2 [26] = assay: Cytotoxicity against human Hep2 cells at 10 ug/mL after 72 hrs by MTT assay; settings: HEp-2, 72 h, read-out: GI; outline: as §4
[27] = system: Mycolicibacterium smegmatis; assay: Antimicrobial activity against Mycobacterium smegmatis UFPEDA 71 at 300 ug/disk after 24 hrs by disk diffusion method; settings: UFPEDA 71, 24 h, read-out: IZ; outline: as §1
Enterococcus faecalis [28] = assay: Antimicrobial activity against Enterococcus faecalis UFPEDA 138 after 20 hrs by twofold serial dilution technique; settings: UFPEDA 138, 20 h; outline: as §3
Bacillus subtilis [29] = assay: Antimicrobial activity against Bacillus subtilis UFPEDA 16 at 300 ug/disk after 24 hrs by disk diffusion method; settings: UFPEDA 16, 24 h, read-out: IZ; outline: as §1
Serratia marcescens = assay: Antimicrobial activity against Serratia marcescens UFPEDA 398 at 300 ug/disk after 24 hrs by disk diffusion method; settings: UFPEDA 398, 24 h, read-out: IZ; outline: as §1
Staphylococcus aureus [30] = assay: Antimicrobial activity against multidrug-resistant Staphylococcus aureus H.C. 20981 isolate after 20 hrs by twofold serial dilution technique; settings: H.C. 20981, 20 h; outline: as §2
Staphylococcus aureus [31] = assay: Antimicrobial activity against multidrug-resistant Staphylococcus aureus H.C. 21036 isolate after 20 hrs by twofold serial dilution technique; settings: H.C. 21036, 20 h; outline: as §2
HEp-2 [32] = assay: Cytotoxicity against human Hep2 cells at 5 ug/mL after 72 hrs by MTT assay; settings: HEp-2, 72 h, read-out: GI; outline: as §4

SMILES	zone of inhibition at 300 µg/disc (Enterococcus faecalis [1]) [mm]	MIC (Staphylococcus aureus [2]) [mg/L]	MIC (Staphylococcus aureus [3]) [mg/L]	MIC (Micrococcus luteus [4]) [mg/L]	MIC (Staphylococcus [5]) [mg/L]	inhibition of growth at 1.25 µg/mL (HEp-2 [6]) [%]	zone of inhibition at 300 µg/disc (Pseudomonas aeruginosa) [mm]	MIC (Candida albicans [7]) [mg/L]	MIC (Staphylococcus [8]) [mg/L]	inhibition of growth at 2.5 µg/mL (NCI-H292 [9]) [%]	MIC (Bacillus subtilis [10]) [mg/L]	zone of inhibition at 300 µg/disc (Staphylococcus aureus [11]) [mm]	MIC (Enterococcus faecalis [12]) [mg/L]	MIC (Staphylococcus aureus [13]) [mg/L]	MIC (Enterococcus faecalis [14]) [mg/L]	zone of inhibition at 300 µg/disc (Escherichia coli) [mm]	inhibition of growth at 1.25 µg/mL (NCI-H292 [15]) [%]	MIC (Staphylococcus aureus [16]) [mg/L]	zone of inhibition at 300 µg/disc (Micrococcus luteus [17]) [mm]	MIC (Enterococcus faecalis [18]) [mg/L]	further results
O=C1NC(=S)/C(=C/c2ccccc2Cl)S1	16	8 (≈ 31.3 µM)	2 (≈ 7.82 µM)	16 (≈ 62.6 µM)	32 (≈ 125 µM)	-11.3	< 7	32 (≈ 125 µM)	8 (≈ 31.3 µM)	19.9	16 (≈ 62.6 µM)	25	16 (≈ 62.6 µM)	2 (≈ 7.82 µM)	32 (≈ 125 µM)	< 7	10.6	4 (≈ 15.6 µM)	18	16 (≈ 62.6 µM)	zone of inhibition at 300 µg/disc (Candida albicans [19]): 12 mm; MIC (Enterococcus faecalis [20]): 32 mg/L (≈ 125 µM); inhibition of growth at 2.5 µg/mL (HEp-2 [21]): -11.5%; MIC [22]: 16 mg/L (≈ 62.6 µM); inhibition of growth at 10 µg/mL (NCI-H292 [23]): 45%; MIC (Staphylococcus aureus [24]): 2 mg/L (≈ 7.82 µM); inhibition of growth at 5 µg/mL (NCI-H292 [25]): 34.2%; inhibition of growth at 10 µg/mL (HEp-2 [26]): 21.1%; zone of inhibition at 300 µg/disc [27]: 20 mm; MIC (Enterococcus faecalis [28]): 16 mg/L (≈ 62.6 µM); zone of inhibition at 300 µg/disc (Bacillus subtilis [29]): 17 mm; zone of inhibition at 300 µg/disc (Serratia marcescens): < 7 mm; MIC (Staphylococcus aureus [30]): 4 mg/L (≈ 15.6 µM); MIC (Staphylococcus aureus [31]): 2 mg/L (≈ 7.82 µM); inhibition of growth at 5 µg/mL (HEp-2 [32]): 5.97%
O=C1NC(=S)/C(=C/c2ccccc2Br)S1	19	16 (≈ 53.3 µM)	4 (≈ 13.3 µM)	16 (≈ 53.3 µM)	2 (≈ 6.66 µM)	3.14	< 7	32 (≈ 107 µM)	16 (≈ 53.3 µM)	16.2	8 (≈ 26.6 µM)	25	16 (≈ 53.3 µM)	4 (≈ 13.3 µM)	16 (≈ 53.3 µM)	< 7	13.3	4 (≈ 13.3 µM)	18	8 (≈ 26.6 µM)	zone of inhibition at 300 µg/disc (Candida albicans [19]): 13 mm; MIC (Enterococcus faecalis [20]): 16 mg/L (≈ 53.3 µM); inhibition of growth at 2.5 µg/mL (HEp-2 [21]): 10.3%; MIC [22]: 32 mg/L (≈ 107 µM); inhibition of growth at 10 µg/mL (NCI-H292 [23]): 36.9%; MIC (Staphylococcus aureus [24]): 4 mg/L (≈ 13.3 µM); inhibition of growth at 5 µg/mL (NCI-H292 [25]): 22.9%; inhibition of growth at 10 µg/mL (HEp-2 [26]): 21.2%; zone of inhibition at 300 µg/disc [27]: 21 mm; MIC (Enterococcus faecalis [28]): 32 mg/L (≈ 107 µM); zone of inhibition at 300 µg/disc (Bacillus subtilis [29]): 19 mm; zone of inhibition at 300 µg/disc (Serratia marcescens): < 7 mm; MIC (Staphylococcus aureus [30]): 4 mg/L (≈ 13.3 µM); MIC (Staphylococcus aureus [31]): 4 mg/L (≈ 13.3 µM); inhibition of growth at 5 µg/mL (HEp-2 [32]): 16.2%
O=C1NC(=S)/C(=C/c2cccc(Br)c2)S1	25	32 (≈ 107 µM)	8 (≈ 26.6 µM)	8 (≈ 26.6 µM)	64 (≈ 213 µM)	-5.3	< 7	64 (≈ 213 µM)	64 (≈ 213 µM)	11.1	8 (≈ 26.6 µM)	28	8 (≈ 26.6 µM)	16 (≈ 53.3 µM)	16 (≈ 53.3 µM)	< 7	4.67	4 (≈ 13.3 µM)	29	8 (≈ 26.6 µM)	zone of inhibition at 300 µg/disc (Candida albicans [19]): 14 mm; MIC (Enterococcus faecalis [20]): 16 mg/L (≈ 53.3 µM); inhibition of growth at 2.5 µg/mL (HEp-2 [21]): -1.82%; MIC [22]: 16 mg/L (≈ 53.3 µM); inhibition of growth at 10 µg/mL (NCI-H292 [23]): 42.4%; MIC (Staphylococcus aureus [24]): 8 mg/L (≈ 26.6 µM); inhibition of growth at 5 µg/mL (NCI-H292 [25]): 22%; inhibition of growth at 10 µg/mL (HEp-2 [26]): 23.6%; zone of inhibition at 300 µg/disc [27]: 25 mm; MIC (Enterococcus faecalis [28]): 16 mg/L (≈ 53.3 µM); zone of inhibition at 300 µg/disc (Bacillus subtilis [29]): 26 mm; zone of inhibition at 300 µg/disc (Serratia marcescens): < 7 mm; MIC (Staphylococcus aureus [30]): 16 mg/L (≈ 53.3 µM); MIC (Staphylococcus aureus [31]): 16 mg/L (≈ 53.3 µM); inhibition of growth at 5 µg/mL (HEp-2 [32]): -1.04%
